Drawing on ChEMBL document CHEMBL1821554, “Synthesis and anticancer activity of chalcone-pyrrolobenzodiazepine conjugates linked via 1,2,3-triazole ring side-armed with alkane spacers” (2011), this text covers GI50 and Activity for two compounds.

Test [1] relates to MCF7. Description: Anticancer activity against human MCF7 cells by SRB method. The class given is functional. In short, it runs like this:
(§1)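 Growth inhibition over a panel of human cancer lines (lung, ovarian, oral, colon, prostate, cervix, breast). Value is the 50% growth-inhibition concentration, reported as the mean ± standard error of the mean of three determinations.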
For orientation: Sulforhodamine B stains cellular protein and so reports cell mass.

In test [2] the test system is A2780. Description: Anticancer activity against human A2780 cells by SRB method. The class given is functional. In short, it runs like this:
as §1

For test [3], the system named is MCF7. Description: Cell cycle arrest in human MCF7 cells assessed as accumulation at S phase at 10 uM after 24 hrs using propidium iodide staining based flow cytometric analysis (reference value: 12.92 +/- 1 %). It counts as functional.
Test [4] addresses G1/S-specific cyclin-D1 (Homo sapiens) (UniProt P24385). Description: Down regulation of Cyclin D1 promoter activity expressed in human MCF7 cells co-transfected with luciferase gene at 4 uM after 24 hrs by luciferase reporter gene assay. It counts as cell-based. In short, it runs like this:
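MCF-7 cells were transfected for 24 h with the cyclin D1 promoter (−1745) luciferase construct, which contains an NF-kB site. Cells were then treated with 4 µM compound (final) for a further 24 h, and lysate luciferase was measured by luminometer. Untransfected cells served as negative control and transfected untreated cells as control.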

Test [5] is described as follows: Anticancer activity against human Gurav cells by SRB method. The class given is functional. In short, it runs like this:
as §1

Test [6] in a line: Anticancer activity against human DWD cells by SRB method. The class given is functional. In short, it runs like this:
as §1

Test [7] relates to MCF7. Description: Cell cycle arrest in human MCF7 cells assessed as accumulation at G0 phase at 10 uM after 24 hrs using propidium iodide staining based flow cytometric analysis (reference value: 1.27 +/- 0.08 %). The class given is functional. (In general: Flow cytometry measures light scatter and fluorescence of single cells or particles in a stream.)
For test [8], the system named is KB. Description: Anticancer activity against human KB cells by SRB method. The class given is functional. In short, it runs like this: as §1
The subject of test [9] is SiHa. Description: Anticancer activity against human SiHa cells by SRB method. It counts as functional. The procedure, abridged:
as §1

Test [10] has as its system MCF7. Description: Induction of cell cycle arrest at G1 phase in human MCF7 cells at 4 uM after 24 hrs using propidium iodide staining based flow cytometric analysis. The class given is functional. In short, it runs like this: (§2)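 MCF-7 cells were seeded at 5 × 10^5 per 60 mm dish and grown for 24 h, then exposed to 4 µM compound for 24 h. Cells were trypsinized, fixed in ice-cold 70% ethanol at 4 °C for 30 min and treated with 1 mg/ml RNase at 37 °C for 30 min. They were stained with propidium iodide/citrate/Triton X-100, and DNA content was read on 20,000 events by flow cytometry. Three independent repeats.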

Test [11] deals with MCF7. Description: Downregulation of cyclin D1 protein expression in human MCF7 cells at 4 uM after 24 hrs by Western blot analysis. It counts as functional, cell-based. The procedure, abridged:
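MCF-7 cells at 80% confluency were treated with 4 µM compound for 24 h. Cells were lysed in RIPA buffer with protease inhibitors and protein was quantified by Bradford. 50 µg per lane was run on 12% SDS-PAGE and transferred to PVDF. Blots were probed overnight at 4 °C with rabbit polyclonal anti-cyclin D1, with β-actin as loading control, and detected by chemiluminescence.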
A general note: In western blotting, separated proteins are transferred to a membrane and probed.

Test [12] relates to MCF7. Description: Induction of apoptosis in human MCF7 cells assessed as down regulation of Bcl2 expression at 4 uM after 24 hrs by ELISA. The class given is functional, cell-based. The procedure, abridged: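 MCF-7 cells were treated with 4 µM compound for 24 h. Lysates were added to Bcl2 antibody-coated wells, followed by biotinylated anti-human Bcl2 monoclonal antibody, and bound Bcl2 was detected with streptavidin-HRP (sandwich ELISA).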

Test [13] relates to A549. Description: Anticancer activity against human A549 cells by SRB method. The class given is functional. The procedure, abridged: as §1
Test [14] concerns HOP-62. Description: Anticancer activity against human HOP62 cells by SRB method. It counts as functional. The procedure, abridged: as §1
Test [15] concerns MCF7. Description: Cell cycle arrest in human MCF7 cells assessed as accumulation at G2/M phase at 10 uM after 24 hrs using propidium iodide staining based flow cytometric analysis (reference value: 38.15 +/- 1.068 %). It counts as functional.
The test system of test [16] is MCF7. Description: Cell cycle arrest in human MCF7 cells assessed as accumulation at G0/G1 phase at 4 uM after 24 hrs using propidium iodide staining based flow cytometric analysis. The class given is functional. The procedure, abridged:
as §2

Test [17] relates to MCF7. Description: Induction of apoptosis in human MCF7 cells assessed as down regulation of Bcl-xL expression at 4 uM after 24 hrs by Western blot.
The subject of test [18] is ZR-75-1. Description: Anticancer activity against human ZR-75-1 cells by SRB method. The class given is functional. In short, it runs like this: as §1
Test [19] concerns MCF7. Description: Cell cycle arrest in human MCF7 cells assessed as accumulation at G1 phase at 10 uM after 24 hrs using propidium iodide staining based flow cytometric analysis (reference value: 47.64 +/- 1.49 %). It counts as functional.
Test [20] deals with PC-3. Description: Anticancer activity against human PC3 cells by SRB method. It counts as functional. In short, it runs like this:
as §1

Test [21] concerns MCF7. Description: Cytotoxicity against human MCF7 cells assessed as reduction in cell viability at 4 uM after 24 hrs by MTT assay. The class given is functional, cell-based. In short, it runs like this: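 MCF-7 cells were seeded at 10,000 per well and left overnight, then treated with 4 µM compound for 24 h. MTT was added for 2 h at 37 °C, formazan was solubilized in extraction buffer, and OD was read at 570 nm. Untreated cells served as control. Three independent experiments, SD.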

Test [22] is described as follows: Down regulation of NF-kappaB activity expressed in human MCF7 cells transfected with NF-kB SEAP plasmid at 4 uM after 24 hrs by chemiluminescence-based luminometric analysis. It counts as cell-based. In short, it runs like this: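 MCF-7 cells were transiently transfected with the NF-kB SEAP plasmid using lipofectamine 2000. After 24 h, cells were treated with 4 µM compound for 24 h. Lysates were assayed with a chemiluminescent reagent and read by luminometry and by 30 min X-ray film exposure. Transfected untreated cells served as control.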

Test [23] relates to MCF7. Description: Cytotoxicity against human MCF7 cells assessed as reduction in cell viability at 2 uM after 24 hrs by MTT assay. The class given is functional, cell-based.

The structures appear in SMILES notation. Activity calls are given as the source filed them. The rule behind the calls is not given here.

Chain of G1/S-specific cyclin-D1 (Homo sapiens) (P24385 whole entry): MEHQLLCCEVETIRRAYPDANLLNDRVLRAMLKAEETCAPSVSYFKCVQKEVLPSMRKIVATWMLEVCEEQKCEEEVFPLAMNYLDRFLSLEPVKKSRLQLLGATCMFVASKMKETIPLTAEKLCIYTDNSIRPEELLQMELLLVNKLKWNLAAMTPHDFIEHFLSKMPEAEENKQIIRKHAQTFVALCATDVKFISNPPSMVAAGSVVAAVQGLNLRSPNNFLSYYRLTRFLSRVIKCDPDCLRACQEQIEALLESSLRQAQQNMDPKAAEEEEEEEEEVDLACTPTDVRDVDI

The term GI50 denotes the concentration that inhibits growth by half. Higher therefore signals less potent growth inhibition. Regarding `COc1cc(/C=C/C(=O)c2ccccc2O)ccc1OCCCCn1cc(COc2cc3c(cc2OC)C(=O)N2CCC[C@H]2C=N3)nn1`, the GI50 is 140 nM in [1]; 100 nM in test [2]; 120 nM in [5]; under 130 nM in test [6]; 170 nM in [8]; 140 nM in test [9]. In addition, the GI50 in [13] is under 160 nM; in [14] it was 160 nM; in test [18], 150 nM; in [20], 130 nM. Also, the Activity in test [3] turned out to be 4.99%; in test [7], 10.79%; in test [15], 7.07%; in test [16], 89.1%; in [19], 77.47%. Also, the outcome in test [4], in test [10], in [11], in test [12], in test [17] and in [21] was Active. In addition, in test [22], the outcome was Active. The result in test [23] was inactive.

As for `COc1cc(/C=C/C(=O)c2ccc(O)cc2)ccc1OCCCn1cc(COc2cc3c(cc2OC)C(=O)N2CCC[C@H]2C=N3)nn1`, the GI50 is 160 nM in test [1]; 120 nM in [2]; 130 nM in test [5]; 120 nM in test [6]; 2030 nM in test [8]; 180 nM in test [9]. The GI50 in test [13] came to 150 nM; in test [14] it was 170 nM; in [18], 170 nM; in test [20], 160 nM. In addition, the Activity in test [3] was 6.48%; in test [7] it was 13.67%; in [15], 7.33%; in [16] it was 87.7%; in test [19] it was 72.51%. For the same compound, the outcome in test [4], in test [10], in [11], in test [12], in test [17] and in [21] was Active. Also, in [22], the outcome was Active. Besides, in test [23], the outcome was inactive.
